Data as given in ChEMBL document CHEMBL4316619 (Bioorg Med Chem Lett, 2019).
Activity calls are given as the source filed them. The rule behind the calls is not given here.

Experiments:
[1] = Drug level in C57BL/6 mouse lung at 30 mg/kg, ip measured at 1 hrs; type: ADME, organism-based; settings: in vivo
In short: (§1)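 Male C57BL/6 mice received a single intraperitoneal dose of 30 mg/kg (N=3). Compound concentrations were followed over time in plasma, liver and lung. Tmax, Cmax, terminal t1/2, AUClast and AUCINF were derived from the mean concentration-time profiles.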

[2] = Drug level in C57BL/6 mouse liver at 30 mg/kg, ip measured at 48 hrs; type: ADME, organism-based; settings: in vivo; in short: as §1
[3] = Terminal half life in C57BL/6 mouse plasma at 30 mg/kg, ip; type: ADME, organism-based; settings: mouse, in vivo
In short: (§2)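 Male C57BL/6 mice, single intraperitoneal 30 mg/kg dose, N=3. Plasma, liver and lung concentrations followed over time to give concentration-time profiles, from which Tmax, Cmax, terminal t1/2, AUClast and AUCINF were derived.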

[4] = Drug level in C57BL/6 mouse liver at 30 mg/kg, ip measured at 8 hrs; type: ADME, organism-based; settings: in vivo; in short: as §1
[5] = target: Luciferin 4-monooxygenase (Photinus pyralis) (UniProt P08659); assay: Effect on firefly luciferase activity expressed in 293 cells at 50 uM by luminescence assay; type: cell-based
Chain of Luciferin 4-monooxygenase (Photinus pyralis) (P08659 whole entry): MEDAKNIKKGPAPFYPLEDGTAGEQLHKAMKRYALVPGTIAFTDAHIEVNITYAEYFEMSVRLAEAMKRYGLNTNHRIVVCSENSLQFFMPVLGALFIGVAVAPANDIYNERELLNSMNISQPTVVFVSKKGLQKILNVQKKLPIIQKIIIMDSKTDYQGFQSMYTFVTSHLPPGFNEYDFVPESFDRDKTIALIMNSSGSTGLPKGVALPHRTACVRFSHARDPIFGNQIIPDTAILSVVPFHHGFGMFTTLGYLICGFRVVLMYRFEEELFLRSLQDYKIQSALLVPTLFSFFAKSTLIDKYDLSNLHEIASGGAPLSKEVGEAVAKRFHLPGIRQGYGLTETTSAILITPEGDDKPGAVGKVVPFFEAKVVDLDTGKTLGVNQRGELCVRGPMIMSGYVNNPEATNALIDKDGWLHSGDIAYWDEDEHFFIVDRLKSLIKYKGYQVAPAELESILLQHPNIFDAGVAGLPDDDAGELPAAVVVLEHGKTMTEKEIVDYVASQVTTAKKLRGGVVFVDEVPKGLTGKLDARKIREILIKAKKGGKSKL

Influenza A virus H3N2 = assay: Antiviral activity against Influenza A virus (A/Brisbane/10/2007(H3N2)) infected in MDCK cells assessed as reduction in virus-induced cytopathic effect measured on day 5 by Celltiter-Glo luminescence assay; type: functional, organism-based; settings: 120 h
In short: (§3)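 MDCK cells were infected with seasonal influenza A strains through NIAID resources and scored for protection from virus-induced cell death. Compounds were tested at four concentrations (0.8, 4, 20, 100 μM). EC50/EC90 (reduction of viral cell death) and CC50 (reduction of cell viability) were derived in μM, and SI50 = CC50/EC50.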

[6] = Terminal half life in C57BL/6 mouse liver at 30 mg/kg, ip; type: ADME, organism-based; settings: read-out: beta t1/2 (converted); in short: as §2
[7] = Toxicity in C57BL/6 mouse assessed as adverse effect at 30 mg/kg, ip; type: organism-based; settings: in vivo
[8] = Tmax in C57BL/6 mouse lung at 30 mg/kg, ip; type: ADME, organism-based; in short: as §2
[9] = AUClast in C57BL/6 mouse lung at 30 mg/kg, ip; type: ADME, organism-based; design: dose 30 mg/kg, route intraperitoneal, time 0 - last; in short: as §1
[10] = Apparent permeability across basolateral to apical side in human Caco2 cells assessed as drug recovery in presence of 3% BSA; type: ADME, cell-based; settings: caco-2
In short: (§4)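 Permeability was measured across Caco-2 monolayers in both directions, apical to basolateral and basolateral to apical. […] Runs were done with and without 3% BSA, and mass recovery (%) was reported for each direction. Efflux ratio = Papp B→A / Papp A→B.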

[11] = Apparent permeability across basolateral to apical side in human Caco2 cells measured after 2 hrs in presence of 3% BSA; type: ADME, cell-based; settings: caco-2, 2 h; in short: as §4
[12] = Cytotoxicity against MDCK cells assessed as reduction in cell viability measured on day 5 by Celltiter-Glo luminescence assay; type: cell-based, Canis lupus familiaris; settings: dog, MDCK cells; in short: as §3
[13] = Tmax in C57BL/6 mouse plasma at 30 mg/kg, ip; type: ADME, organism-based; settings: mouse, in vivo; in short: as §2
[14] = Drug level in C57BL/6 mouse lung at 30 mg/kg, ip measured at 0.083 hrs; type: ADME, organism-based; settings: in vivo; in short: as §1
[15] = Stability of the compound in mouse liver microsomes assessed as parent compound remaining measured after 15 mins; type: ADME, Microsome; settings: read-out: Stability
In short: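 Mouse liver microsomes; percent parent compound remaining measured at 0, 15 and 30 min.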

[16] = target: Non-structural protein 1 (Influenza A virus (strain A/Puerto Rico/8/1934 H1N1)) (UniProt P03496); assay: Inhibition of Influenza A virus A/PR/8/34 (H1N1) NS1 expressed in 293 cells assessed as increase in poly(I:C)-induced IFN-beta reporter activity treated 16 hrs […] measured after 24 hrs by luciferase reporter gene assay; type: cell-based; settings: Influenza A virus (A/Puerto Rico/8/1934(H1N1))
Chain of Non-structural protein 1 (Influenza A virus (strain A/Puerto Rico/8/1934 H1N1)) (P03496 whole entry): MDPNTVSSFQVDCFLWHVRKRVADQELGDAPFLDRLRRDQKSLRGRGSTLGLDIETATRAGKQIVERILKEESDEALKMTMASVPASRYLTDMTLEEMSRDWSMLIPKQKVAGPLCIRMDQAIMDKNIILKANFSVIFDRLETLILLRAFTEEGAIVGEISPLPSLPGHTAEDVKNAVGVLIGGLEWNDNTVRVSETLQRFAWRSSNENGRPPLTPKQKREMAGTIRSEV
In short: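 293 cells co-transfected with a human IFN-β promoter-driven firefly luciferase reporter and NS1 expression constructs. At 16 h post-transfection, poly(I:C) 50 μg/mL plus compound (20 μM) or 1% DMSO added for a further 24 h; luciferase read by luminometer. Untransfected cells serve as baseline.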

Influenza A virus [17] = assay: Antiviral activity against Influenza A virus (A/California/7/2009(H1N1)) infected in MDCK cells assessed as reduction in virus-induced cytopathic effect measured on day 5 by Celltiter-Glo luminescence assay; type: functional, organism-based; settings: 120 h; in short: as §3
Saccharomyces cerevisiae = assay: Effect on growth of Yeast 9526-6-2 harboring pYES at 50 uM measured up to 60 hrs; type: organism-based; settings: in vivo
In short: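 Control yeast carrying empty pYES and NS1-expressing NS1-pYES strain grown with DMSO or compound at 50 μM. Growth measured as OD600 at 22, 42 and 60 h.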

[18] = Drug level in C57BL/6 mouse lung at 30 mg/kg, ip measured at 48 hrs; type: ADME, organism-based; settings: in vivo; in short: as §1
[19] = Drug level in C57BL/6 mouse liver at 30 mg/kg, ip measured at 3 hrs; type: ADME, organism-based; settings: in vivo; in short: as §1
[20] = Drug level in C57BL/6 mouse liver at 30 mg/kg, ip measured at 24 hrs; type: ADME, organism-based; settings: in vivo; in short: as §1
Influenza A virus [21] = assay: Antiviral activity against Influenza A virus A/PR/8/34 (H1N1) infected in MDCK cells assessed as fold reduction in virus titer at 10 uM measured after 48 hrs by hemagglutination assay relative to control; type: functional, A/Puerto Rico/8/1934(H1N1)
In short: (§5)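 MDCK cells were infected with A/PR/8/34 (H1N1) at MOI 0.1 and incubated with compound for 48 h. Supernatant virus was then quantified by hemagglutination assay and standard TCID50 analysis. The single-concentration screen used 10 μM and reports fold reduction in titer. Dose-response runs used triplicate cultures, with percent titer decrease back-calculated from TCID50.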

[22] = Drug level in C57BL/6 mouse plasma at 30 mg/kg, ip measured at 12 hrs; type: ADME, organism-based; in short: as §2
[23] = Drug level in C57BL/6 mouse lung at 30 mg/kg, ip measured at 12 hrs; type: ADME, organism-based; settings: in vivo; in short: as §1
[24] = Drug level in C57BL/6 mouse plasma at 30 mg/kg, ip measured at 24 hrs; type: ADME, organism-based; in short: as §2
Influenza A virus [25] = assay: Antiviral activity against Influenza A virus A/PR/8/34 (H1N1) infected in MDCK cells assessed as 3-log reduction in virus titer measured after 48 hrs by hemagglutination assay; type: functional, A/Puerto Rico/8/1934(H1N1); in short: as §5
Influenza A virus [26] = assay: Antiviral activity against Influenza A virus A/PR/8/34 (H1N1) infected in MDCK cells assessed as reduction in virus titer measured after 48 hrs by hemagglutination assay; type: functional; settings: A/Puerto Rico/8/1934(H1N1); in short: as §5
[27] = Drug level in C57BL/6 mouse liver at 30 mg/kg, ip measured at 0.5 hrs; type: ADME, organism-based; settings: in vivo; in short: as §1
[28] = Drug level in C57BL/6 mouse lung at 30 mg/kg, ip measured at 8 hrs; type: ADME, organism-based; settings: in vivo; in short: as §1
[29] = Drug level in C57BL/6 mouse lung at 30 mg/kg, ip measured at 2 hrs; type: ADME, organism-based; settings: in vivo; in short: as §1
[30] = Drug level in C57BL/6 mouse liver at 30 mg/kg, ip measured at 2 hrs; type: ADME, organism-based; settings: in vivo; in short: as §1
[31] = Tmax in C57BL/6 mouse liver at 30 mg/kg, ip; type: ADME, organism-based; in short: as §2

Question: With `COc1cc(-c2ccnc3c2c(C)nn3-c2ccc(C(F)(F)F)cc2)ccc1O` as the compound, how does the Drug uptake [1] read?
Answer: 26592 nmol/kg

Question: What about the Drug uptake [2] of the same compound?
Answer: 23 nmol/kg

Question: And the “beta t1/2” value [3]?
Answer: 276 min

Question: What about the Drug uptake [4] of the same compound?
Answer: 5058 nmol/kg

Question: What about the Activity [5] of the same compound?
Answer: inactive

Question: What about the EC50 (Influenza A virus H3N2) of the same compound?
Answer: 17 µM

Question: And the EC90 (Influenza A virus H3N2)?
Answer: > 50 µM

Question: What about the half-life [6] of the same compound?
Answer: 282 min

Question: What about the Activity [7] of the same compound?
Answer: Non-Toxic

Question: What about the Tmax [8] of the same compound?
Answer: 15 min

Question: What about the AUC(0-t) [9] of the same compound?
Answer: 53900 ng·h/mL

Question: What about the Drug recovery [10] of the same compound?
Answer: 81%

Question: And the Papp [11]?
Answer: 0.27 ×10⁻⁶ cm/s

Question: And the CC50 at 5 day [12]?
Answer: 19.8 to 27.8 µM

Question: What about the Tmax [13] of the same compound?
Answer: 15 min

Question: And the Drug uptake [14]?
Answer: 20891 nmol/kg

Question: And the remaining at 0.25 h [15]?
Answer: 66%

Question: And the inhibition [16]?
Answer: Active

Question: What about the EC50 (Influenza A virus [17]) of the same compound?
Answer: 0.7 µM

Question: What about the EC90 (Influenza A virus [17]) of the same compound?
Answer: > 50 µM

Question: What about the Activity (Saccharomyces cerevisiae) of the same compound?
Answer: Non-Toxic

Question: And the Drug uptake [18]?
Answer: 15 nmol/kg

Question: And the Drug uptake [19]?
Answer: 10058 nmol/kg

Question: And the Drug uptake [20]?
Answer: 224 nmol/kg

Question: What about the “fold change (FC)” value (Influenza A virus [21]) of the same compound?
Answer: 128

Question: What about the concentration at 12 h [22] of the same compound?
Answer: 209 nM

Question: What about the Drug uptake [23] of the same compound?
Answer: 1741 nmol/kg

Question: And the concentration at 24 h [24]?
Answer: 20 nM

Question: What about the TCID50 (Influenza A virus [25]) of the same compound?
Answer: 1.6 µM

Question: What about the IC90 (Influenza A virus [26]) of the same compound?
Answer: 0.155 µM

Question: What about the Drug uptake [27] of the same compound?
Answer: 62599 nmol/kg

Question: And the Drug uptake [28]?
Answer: 3931 nmol/kg

Question: And the Drug uptake [29]?
Answer: 16568 nmol/kg

Question: What about the Drug uptake [30] of the same compound?
Answer: 18413 nmol/kg

Question: What about the Tmax [31] of the same compound?
Answer: 15 min
